Measurements reported in ChEMBL document CHEMBL4400522, “Chikungunya virus inhibition by synthetic coumarin-guanosine conjugates” (Eur J Med Chem, 2019).

Legend:
Chikungunya virus [1] = test: Antiviral activity against Chikungunya virus 899 infected in African green monkey Vero A cells assessed as inhibition of viral RNA replication by RT-qPCR analysis; format: functional, organism-based; conditions: Chikungunya virus, 899, Vero
Chikungunya virus [2] = test: Antiviral activity against Chikungunya virus infected in African green monkey Vero cells assessed as reduction in virus-induced cytopathic effect after 7 days by MTS assay; format: functional, organism-based; conditions: 168 h
[3] = Selectivity index, ratio of CC50 for African green monkey Vero cells to EC50 for chikungunya virus infected in African green monkey Vero E6 cells; format: toxicity, Vero C1008; conditions: read-out: Ratio CC50/EC50
[4] = Cytotoxicity against African green monkey Vero A cells by MTS assay; format: cell-based; conditions: chlorocebus aethiops
Summary of the method: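 Host-cell metabolism in Vero subtype A cells was measured by MTS read-out. CC50 is the concentration reducing host-cell metabolism by 50%. It was determined only for selected conjugates.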

[5] = Selectivity index, ratio of CC50 for African green monkey Vero A cells to EC50 for chikungunya virus 899 infected in African green monkey Vero A cells; format: toxicity; conditions: read-out: Ratio CC50/EC50
[6] = Lipophilicity, log P of the compound; format: physicochemical; conditions: octanol/water
Chikungunya virus [7] = test: Antiviral activity against Chikungunya virus infected in African green monkey Vero E6 cells assessed as reduction in virus-induced cytopathic effect; format: functional, organism-based; conditions: Vero C1008
[8] = Selectivity index, ratio of CC50 for African green monkey Vero E6 cells to EC50 for chikungunya virus infected in African green monkey Vero cells; format: toxicity, Vero C1008; conditions: read-out: Ratio CC50/EC50
[9] = Aqueous solubility of the compound measured per 100 ml; format: physicochemical; conditions: buffer

Structure (SMILES): Nc1nc(SCc2cc3cc(Br)ccc3oc2=O)c2nc(SCc3ccccc3)n([C@@H]3O[C@H](CO)[C@@H](O)[C@H]3O)c2n1
- EC50 (Chikungunya virus [1]): > 152 µM

Structure (SMILES): C=C(C)[C@@]12OC3(c4ccccc4)O[C@@H]1[C@@H]1[C@@H]4O[C@]4(CO)[C@@H](O)[C@@]4(O)[C@@H](C=C(C)[C@@H]4O)[C@@]1(O3)[C@H](C)[C@@H]2OC(=O)C(C)CCCCCCCC (stereo partly specified)
- EC50 (Chikungunya virus [2]): 0.6 µM
- selectivity ratio [3]: 71.7

Structure (SMILES): Cc1ccc2oc(=O)c(CSc3nc(N)nc4c3nc(SCc3cc5cc(C)ccc5oc3=O)n4[C@@H]3O[C@H](CO)[C@@H](O)[C@H]3O)cc2c1
- CC50 [4]: 81.3 µM
- EC50 (Chikungunya virus [1]): 40.9 µM
- selectivity ratio [5]: 1.98
- logP [6]: 3.22

Structure (SMILES): Nc1nc(SCc2cc3cc(Cl)ccc3oc2=O)c2nc(SCc3ccccc3)n([C@@H]3O[C@H](CO)[C@@H](O)[C@H]3O)c2n1
- EC50 (Chikungunya virus [1]): > 163 µM

Structure (SMILES): Nc1nc(SCc2cc3ccccc3oc2=O)c2nc(SCc3cccc4ccccc34)n([C@@H]3O[C@H](CO)[C@@H](O)[C@H]3O)c2n1
- EC50 (Chikungunya virus [1]): > 159 µM

Structure (SMILES): COc1ccc2oc(=O)c(CSc3nc(N)nc4c3nc(SCc3ccccc3)n4[C@@H]3O[C@H](CO)[C@@H](O)[C@H]3O)cc2c1
- EC50 (Chikungunya virus [1]): > 164 µM
- logP [6]: 2.78

Structure (SMILES): CSc1nc2c(SCc3cc4cc(C)ccc4oc3=O)nc(N)nc2n1[C@@H]1O[C@H](CO)[C@@H](O)[C@H]1O
- EC50 (Chikungunya virus [1]): > 194 µM

Structure (SMILES): Nc1nc2c(nc(SCc3ccccc3)n2[C@@H]2O[C@H](CO)[C@@H](O)[C@H]2O)c(=S)[nH]1
- EC50 (Chikungunya virus [1]): > 237 µM

Structure (SMILES): Nc1nc(SCc2cc3ccccc3oc2=O)c2nc(SCc3ccccc3)n([C@@H]3O[C@H](CO)[C@@H](O)[C@H]3O)c2n1
- EC50 (Chikungunya virus [1]): > 173 µM

Structure (SMILES): Nc1nc(SCc2cc3ccccc3oc2=O)c2nc(SCc3cc4ccccc4oc3=O)n([C@@H]3O[C@H](CO)[C@@H](O)[C@H]3O)c2n1
- EC50 (Chikungunya virus [1]): > 154 µM

Structure (SMILES): Nc1nc2c(nc(SCc3cccc4ccccc34)n2[C@@H]2O[C@H](CO)[C@@H](O)[C@H]2O)c(=S)[nH]1
- EC50 (Chikungunya virus [1]): > 212 µM

Structure (SMILES): CSCc1cc2ccccc2oc1=O
- EC50 (Chikungunya virus [1]): > 485 µM

Structure (SMILES): Nc1nc(SCc2cc3cc(F)ccc3oc2=O)c2nc(SCc3cc4cc(F)ccc4oc3=O)n([C@@H]3O[C@H](CO)[C@@H](O)[C@H]3O)c2n1
- EC50 (Chikungunya virus [1]): > 146 µM

Structure (SMILES): COc1cccc2cc(CSc3nc(N)nc4c3nc(SCc3cc5cccc(OC)c5oc3=O)n4[C@@H]3O[C@H](CO)[C@@H](O)[C@H]3O)c(=O)oc12
- CC50 [4]: 96.5 µM
- EC50 (Chikungunya virus [1]): 10.3 µM
- selectivity ratio [5]: 9.37
- logP [6]: 2.97

Structure (SMILES): Nc1nc2c(nc(S)n2[C@@H]2O[C@H](CO)[C@@H](O)[C@H]2O)c(=S)[nH]1
- EC50 (Chikungunya virus [1]): > 302 µM
- logP [6]: -0.13

Structure (SMILES): Nc1nc(SCc2cc3cc(Br)ccc3oc2=O)c2nc(SCc3cc4cc(Br)ccc4oc3=O)n([C@@H]3O[C@H](CO)[C@@H](O)[C@H]3O)c2n1
- EC50 (Chikungunya virus [1]): > 124 µM

Structure (SMILES): CSc1nc2c(SCc3cc4cc(Br)ccc4oc3=O)nc(N)nc2n1[C@@H]1O[C@H](CO)[C@@H](O)[C@H]1O
- EC50 (Chikungunya virus [1]): > 172 µM

Structure (SMILES): CSc1nc2c(SCc3cc4ccccc4oc3=O)nc(N)nc2n1[C@@H]1O[C@H](CO)[C@@H](O)[C@H]1O
- EC50 (Chikungunya virus [1]): > 198 µM

Structure (SMILES): CCN1C(=O)CCSC1c1cc2cc(Cc3ccc4oc(C5SCCC(=O)N5CC)cc4c3)ccc2o1 (stereo unspecified)
- EC50 (Chikungunya virus [7]): 1.9 µM
- selectivity ratio [8]: 75

Structure (SMILES): COc1cccc2cc(CSc3nc(N)nc4c3nc(SC)n4[C@@H]3O[C@H](CO)[C@@H](O)[C@H]3O)c(=O)oc12
- EC50 (Chikungunya virus [1]): > 188 µM

Structure (SMILES): COc1ccc2oc(=O)c(CSc3nc(N)nc4c3nc(SCc3cccc5ccccc35)n4[C@@H]3O[C@H](CO)[C@@H](O)[C@H]3O)cc2c1
- CC50 [4]: > 227 µM
- EC50 (Chikungunya virus [1]): 13.9 µM
- selectivity ratio [5]: > 16.3
- logP [6]: 3.77

Structure (SMILES): Nc1nc(SCc2cc3cc(Cl)ccc3oc2=O)c2nc(SCc3cc4cc(Cl)ccc4oc3=O)n([C@@H]3O[C@H](CO)[C@@H](O)[C@H]3O)c2n1
- EC50 (Chikungunya virus [1]): > 140 µM

Structure (SMILES): CSc1nc2c(SCc3cc4cc(Cl)ccc4oc3=O)nc(N)nc2n1[C@@H]1O[C@H](CO)[C@@H](O)[C@H]1O
- EC50 (Chikungunya virus [1]): > 186 µM

Structure (SMILES): COc1ccc2oc(=O)c(CSc3nc(N)nc4c3nc(SCc3cc5cc(OC)ccc5oc3=O)n4[C@@H]3O[C@H](CO)[C@@H](O)[C@H]3O)cc2c1
- CC50 [4]: > 212 µM
- EC50 (Chikungunya virus [1]): 9.9 µM
- selectivity ratio [5]: > 21.7
- logP [6]: 3.01
- solubility [9]: 7.2 mg
